sPLA2-III inh: human group III sPLA2 inhibitors, primary screen, biochemical, QFRET, BODIPY PC-A2 liposome substrate. AID 743126, 2013. 0.56% of 370,000 active. QFRET BODIPY PC-A2 liposome hydrolysis, fluorescence. inhibition, % at 12.2 µM;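 active = inhibition above mean plus 3 SD of compounds lying within the high and low control bounds, cut at about 19% in these data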
TbMetRS inhib: T. brucei MetRS inhibitors, primary screen, biochemical, luminescence | 0.4% of 360,000 active | inhibition, % at 11.9 µM | purified T. brucei MetRS, ATP depletion, Kinase-Glo luminescence;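 active = inhibition above a per-plate cutoff of the control wells' mean inhibition plus 3 SD, cut at about 5.5% in these data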
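Test system – parasite MetRS enzyme · Reagent – substrates ATP, L-methionine and bulk Escherichia coli tRNA · Doses – 11.9 µM compound single dose, 0.9% DMSO · Times – 15 min enzyme-compound preincubation, 2 h reaction, 10 min detection, 25 °C · Signal – Kinase-Glo luminescence, ATP depletion format · Controls – DMSO-only wells as low control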
PLC-beta3 inh: human PLC-beta3 inhibitors, primary screen, biochemical, fluorescence; 1-phosphatidylinositol 4,5-bisphosphate phosphodiesterase beta-3 (Homo sapiens), Q01970; Purified PLC-beta3, fluorogenic substrate; inhibition, % at 12.2 µM; 0.18% of 370,000 active; AID 720704, 2013; in the data active = inhibition above about 11%
PLC-gamma1 inh: PLC-gamma1 enzyme inhibitors, primary screen, biochemical, fluorescence, purified enzyme. fluorogenic substrate. inhibition, % at 12.2 µM. 0.84% of 370,000 active. AID 720700, 2013; in the data active = inhibition above about 9.5%
TbMetRS confirm: T. brucei MetRS inhibitors, confirmation, biochemical, luminescence. T. brucei MetRS enzyme, luminescence (ATP depletion). inhibition, % at 11.9 µM. 93% of 1,400 active. shares compounds with TbMetRS inhib. AID 624412, 2012; in the data active = inhibition above about 7%
Jurkat cytotox: Jurkat T cell cytotoxicity, cytotoxicity control for T. brucei MetRS inhibitor project, luminescence, high throughput; shares compounds with TbMetRS inhib; Jurkat cells viability, ATP luminescence; inhibition, % at 8.3 µM; 12% of 1,400 active; AID 624413, 2012; in the data active = inhibition above about 15%
Tb MetRS inh FP: T. brucei MetRS inhibitors, orthogonal assay for T. brucei MetRS inhibitor project, biochemical, fluorescence polarization | shares compounds with TbMetRS inhib | purified T. brucei MetRS | inhibition, % at 11.9 µM | 44% of 1,400 active | AID 651607, 2012; in the data active = inhibition above about 17%
A number is an active result; n = inactive; x = no result shown. An excerpt weighted towards active compounds, which were near 1.9% of everything screened.

SMILES | sPLA2-III inh | TbMetRS inhib | PLC-beta3 inh | PLC-gamma1 inh | TbMetRS confirm | Jurkat cytotox | Tb MetRS inh FP
COC(=O)C1CN(Cc2ccccc2)CCS(=O)(=O)N1Cc1ccccc1F (stereo not given) | n | x | n | n | x | x | x
CN(c1cccnc1)c1ccc(NC(=O)Cc2c[nH]c3ccccc23)cc1-c1ccc(C(C)(C)C)cc1 | n | x | n | n | x | x | x
Cn1nnc(NCc2cc(Br)ccc2OCc2cccs2)n1 | n | 20.4 | n | n | 28.0 | n | n
O=C(c1ccccc1C(F)(F)F)N1CCC(Oc2cccnc2)CC1 | n | x | n | n | x | x | x
CCO[C@@H]1OC(C(=O)NCc2nc3ccccc3[nH]2)=C[C@H](c2ccc(C(F)(F)F)cc2)[C@H]1CCCO | n | 32.8 | n | n | 61.4 | n | 37.7
S=c1[nH]nc(-c2ccc(Cl)cc2)n1Cc1ccccc1 | n | n | n | n | x | x | x
Cc1cccc2c(N=NC(=O)C(C)n3cnc4ccccc4c3=O)c(O)[nH]c12 (stereo not given) | n | n | n | n | x | x | x
C[C@H]1CN([C@@H](C)CO)C(=O)Cc2cc(NC(=O)Nc3ccccc3)ccc2O[C@H]1CN(C)Cc1ccccc1 | n | 9.5 | n | n | 30.7 | n | 19.9
O=C(Nc1cccc(O)c1)C1CC(c2c(F)cccc2Cl)=NO1 (stereo not given) | n | n | n | n | x | x | x
O=C(C=Cc1ccccc1)c1c[nH]c2ccccc2c1=O | n | 37 | n | n | 78 | 93 | 56
C[C@H](NC(=O)c1ccc(Cl)cc1)C(=O)OCn1nnc2ccccc2c1=O | n | n | n | n | x | x | x
O=S1(=O)CC2c3ccc(F)cc3CN2CN1CCc1ccccc1 (stereo not given) | n | x | n | n | x | x | x
OC(c1ccccc1)(c1ccccc1)C1CCN(CCCOc2ccccn2)CC1 | n | x | n | n | x | x | x
Clc1cc(Br)ccc1OCCCn1ccnc1 | n | 9.9 | n | n | 17.0 | n | n
COc1ccccc1C(=O)NNC(=S)NC(=O)c1cccs1 | n | n | n | n | x | x | x
CC1(C)NC(=O)N(CCCOc2ccc(Br)cc2Cl)C1=O | n | 10.7 | n | n | 24.3 | n | 104.3
CS(=O)(=O)n1nc(-c2ccc(Cl)cc2)nc1SCc1ccccc1 | n | 6.7 | n | n | n | n | n
O=C1CC(N(CCc2ccccc2)C(=S)Nc2ccccc2)C(=O)N1c1ccccc1 (stereo not given) | n | 31 | n | n | 38 | n | 23
O=c1cc(N2CCN(c3ccnc4cc(Cl)ccc34)CC2)[nH]c(=O)n1C1CCCCC1 | n | x | n | n | x | x | x
Cc1[nH]c2ccccc2c1CC(=O)Nc1ccc(Nc2cccnc2)c(Br)c1 | n | x | n | n | x | x | x
CCO[C@H]1OC(C(=O)NCc2nc3ccccc3[nH]2)=C[C@@H](c2ccc(C(F)(F)F)cc2)[C@@H]1CCCO | n | 11.1 | n | n | 34.9 | n | n
CCc1nnc(NS(=O)(=O)c2ccc(Nc3ccc([N+](=O)[O-])c4nonc34)cc2)s1 | n | 7.0 | n | n | 10.6 | n | n
CCN1C(=O)N(C(C)=O)[C@@H]2C[C@H](C(=O)N3CCCC3)[C@H](C)[C@H](c3ccccc3)C[C@@H]21 | n | x | n | n | x | x | x
O=C(CCCn1c(=S)[nH]c2cc3c(cc2c1=O)OCO3)N1CCN(c2ccc(Cl)cc2)CC1 | n | 8.3 | n | n | 70 | n | 35
COC(=O)[C@]12C[C@H](CC(=O)NCc3ccc(OC)c(OC)c3)C(=O)N(Cc3ccco3)C1=C[C@H](C(C)C)O[C@@H]2C1CC1 | n | x | n | n | x | x | x
O=c1c2cc(Br)ccc2[nH]c(=S)n1Cc1ccccn1 | n | 10.3 | n | n | 21.1 | n | n
CC(COc1ccc(F)cc1)CN1CCC(C(O)(c2ccccc2)c2ccccc2)CC1 (stereo not given) | n | x | n | n | x | x | x
Cc1ccc2cc(CN(CC3CCCO3)C(=S)NCc3ccco3)c(=O)[nH]c2c1 (stereo not given) | n | n | n | n | x | x | x
O=C1C=C(N2CCOCC2)c2ccccc2C1=O | n | n | n | n | x | x | x
